Screening results as filed in PubChem BioAssay.
MDM2 E3 inh = inhibitors of human Mdm2 E3 ubiquitin ligase; cell-based MDM2 ubiquitination luciferase reporter, 2 h; 0 = plate control, 100 = twice control, blank-subtracted; signal enhancement, % at 5 µM; hit rate 0.11% among 210,000;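 active means signal enhancement of 30% or more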;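 further: luminescence tracks abundance of the self-degrading MDM2-luciferase fusion protein; higher signal means inhibition of MDM2 E3 ligase activity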
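Buffer or medium: Cells held in DMEM | Assay system: Stable mammalian line carrying autodegrading MDM2–luciferase fusion reporter | Quantity: 2000 cells/well | Times: 4 h settle plus 2 h compound, 37 °C | Doses: One concentration, 5 µM, with 0.2% DMSO | Technique: Luminescence with SteadyLite reagent, 15 min at room temperature | Benchmarks: Plate controls and plate blanks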
STAT1 activator = activators of IFN-gamma induced STAT1 signaling; NIH 3T3 STAT1-luciferase reporter, luminescence; 100% = IFN-gamma alone, no compound; activation (% of control), % at 5.5 µM; hit rate 2.6% among 200,000; AID 932;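 active means activation above the screen-wide mean activation plus 3 SD, cut at about 130% in these data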;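 further: raw ratio to IFN-gamma control signal so 100% means no change and 0% no light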
p97 inhibitor = blocks human p97 ATPase activity. inhibition, % at 8 µM. hit rate 0.42% among 220,000. recombinant p97 ATPase, Kinase-Glo ATP luminescence, 3 h. P55072; in the data active means inhibition above about 15%;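 further: 0% = DMSO vehicle and 100% = wells lacking enzyme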
APP 5'UTR act = APP 5'UTR luciferase reporter activation; hit rate 1% among 190,000; activation, % at 2 µM; AID 1276; SH-SY5Y APP 5'UTR luciferase reporter, luminescence; zero percent = DMSO vehicle wells;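 active means activation above a set limit, based on mean plus 3 SD of controls, cut at about 140% in these data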
NF-kB neuron act = NF-kB expression increase, human neuronal cells; NF-kB reporter expression; stronger effect = higher value; fold change at 12.5 µM; hit rate 1.6% among 190,000; in the data active means fold change above about 3.3
Wee1 degr inh = blocks degradation of human Wee1 kinase | P30291 | HeLa Luc-Wee1K328M stability, luciferase luminescence; 100% = proteasome inhibitor MG132 effect | reporter increase, % at 5 µM | hit rate 1.2% among 220,000 | AID 1321;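 active means activation above the mean of all tested compounds plus 3 SD, set per screening run, cut at about 8.8% in these data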;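 further: cells exposed to compound for 20 h before luminescence read; 0% = DMSO alone and 100% = MG132 at 30 µM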
Target sequence (P30291 whole entry K328M): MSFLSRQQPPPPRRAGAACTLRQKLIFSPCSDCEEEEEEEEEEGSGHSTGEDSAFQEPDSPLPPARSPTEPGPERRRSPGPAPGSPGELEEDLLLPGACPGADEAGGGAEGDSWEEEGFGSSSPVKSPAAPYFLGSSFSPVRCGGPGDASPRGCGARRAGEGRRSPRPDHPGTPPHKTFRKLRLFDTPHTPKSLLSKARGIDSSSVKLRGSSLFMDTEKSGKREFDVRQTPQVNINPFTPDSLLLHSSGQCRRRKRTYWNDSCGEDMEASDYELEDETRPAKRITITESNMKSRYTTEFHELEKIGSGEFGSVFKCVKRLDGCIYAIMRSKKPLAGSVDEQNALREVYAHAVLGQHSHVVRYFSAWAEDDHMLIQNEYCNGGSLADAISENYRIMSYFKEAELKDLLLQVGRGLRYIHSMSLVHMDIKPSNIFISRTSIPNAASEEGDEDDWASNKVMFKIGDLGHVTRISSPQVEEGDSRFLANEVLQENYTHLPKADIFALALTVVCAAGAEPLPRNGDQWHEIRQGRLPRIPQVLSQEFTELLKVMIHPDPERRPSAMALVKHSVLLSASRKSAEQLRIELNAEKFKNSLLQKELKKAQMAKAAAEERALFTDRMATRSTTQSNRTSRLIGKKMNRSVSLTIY
* marks the source's active call; other numbers are inactive results. Shown are actives, neighbours in structure and some others; about 4.6% of the full set was active somewhere.

What do the screens show for `Cc1ccc(S(=O)(=O)CCc2nc3ccccc3[nH]2)cc1`?
MDM2 E3 inh: -0.6; STAT1 activator: 100.3; p97 inhibitor: 1.8; APP 5'UTR act: -9.8; NF-kB neuron act: 1.12; Wee1 degr inh: 0.2

How did COc1cc(/C=N/NC(=O)CC23CC4CC(CC(C4)C2)C3)cc(Br)c1OCC(=O)N(C)C do in these assays?
MDM2 E3 inh: -3.4; STAT1 activator: 104.3; p97 inhibitor: 2.2; APP 5'UTR act: -8.3; NF-kB neuron act: 0.43; Wee1 degr inh: 0.5

How did O=C(CCSCc1ccccc1)Nc1ccc2c(c1)OCCO2 do in these assays?
MDM2 E3 inh: -15.4; STAT1 activator: 125.6; p97 inhibitor: -1.9; APP 5'UTR act: 4.3; NF-kB neuron act: 1.45; Wee1 degr inh: -1.4

Results for Brc1ccc(-c2nnc(-c3ccc4c(c3)OCO4)o2)o1 ?
MDM2 E3 inh: -47.5; STAT1 activator: 115.2; p97 inhibitor: -5.4; APP 5'UTR act: 5.0; NF-kB neuron act: 3.95*; Wee1 degr inh: 6.5

What do the screens show for `COc1ccc(-c2cc(C(F)(F)F)nc(S(=O)(=O)CCCC(=O)Nc3cccnc3Cl)n2)cc1OC`?
MDM2 E3 inh: 34.1*; STAT1 activator: 58.5; p97 inhibitor: 4.3; APP 5'UTR act: -17.1; NF-kB neuron act: 1.16; Wee1 degr inh: 1.2

What do the screens show for `Cc1cc(C)c(C)c(S(=O)(=O)N2CCN(c3ccc(O)cc3)CC2)c1C`?
MDM2 E3 inh: -12.3; STAT1 activator: 96.0; p97 inhibitor: 1.7; APP 5'UTR act: -9.7; NF-kB neuron act: 2.66; Wee1 degr inh: 2.6

What do the screens show for `Cc1ccc(-c2nnc(SCc3ccccc3F)o2)cc1`?
MDM2 E3 inh: -33.0; STAT1 activator: 135.2*; p97 inhibitor: -3.2; APP 5'UTR act: 142.3*; NF-kB neuron act: 7.34*; Wee1 degr inh: 1.0

What do the screens show for `COc1ccc(-c2ccc(-c3noc(-c4ccco4)n3)c(OC)n2)cc1`?
MDM2 E3 inh: -13.0; STAT1 activator: 110.4; p97 inhibitor: 5.7; APP 5'UTR act: 13.8; NF-kB neuron act: 1.21; Wee1 degr inh: -2.9

How did O=C(NN=C1C2CC3CC(C2)CC1C3)c1cccs1 do in these assays?
STAT1 activator: 121.8; p97 inhibitor: -1.8; APP 5'UTR act: 131.4; NF-kB neuron act: 2.24; Wee1 degr inh: 9.5*

Results for Cc1cc(C(=O)NC2=NCCS2)cs1 ?
MDM2 E3 inh: -29.3; STAT1 activator: 126.0; p97 inhibitor: 1.9; APP 5'UTR act: 73.6; NF-kB neuron act: 2.61; Wee1 degr inh: 1.8

Results for c1coc(-c2nnc(-c3cccs3)o2)c1 ?
MDM2 E3 inh: -7.7; STAT1 activator: 118.7; p97 inhibitor: 5.1; APP 5'UTR act: 49.0; NF-kB neuron act: 1.72; Wee1 degr inh: 5.6

How did COc1cc(-c2noc(-c3ccco3)n2)cc(OC)c1OC do in these assays?
MDM2 E3 inh: 5.0; STAT1 activator: 105.0; p97 inhibitor: 1.8; APP 5'UTR act: -2.6; NF-kB neuron act: 1.38; Wee1 degr inh: -0.5

What do the screens show for `CC(=O)N1CCN(S(=O)(=O)c2cccc(C(=O)Nc3nccs3)c2)CC1`?
MDM2 E3 inh: -9.5; STAT1 activator: 130.6*; p97 inhibitor: 4.7; APP 5'UTR act: -8.6; NF-kB neuron act: 1.25; Wee1 degr inh: -0.8

How did CCOC(=O)c1c(C)nc2c(c1-c1cc(OC)ccc1OC)C(=O)CC(C)(C)C2 do in these assays?
MDM2 E3 inh: -16.4; p97 inhibitor: 3.6; Wee1 degr inh: 3.7

How did COc1ccc(Nc2nc(C(=O)N3CCc4ccccc4C3)cs2)cc1 do in these assays?
MDM2 E3 inh: 33.1*; STAT1 activator: 105.8; p97 inhibitor: -2.2; APP 5'UTR act: 10.4; NF-kB neuron act: 0.99; Wee1 degr inh: 0.6

What do the screens show for `CC1(c2ccccc2)NC(=O)N(CC#N)C1=O` (stereo not drawn)?
MDM2 E3 inh: -6.9; STAT1 activator: 95.9; p97 inhibitor: -2.3; APP 5'UTR act: 20.0; NF-kB neuron act: 1.19; Wee1 degr inh: -0.2

How did Cc1ccc(N2C(=O)c3ccc(N)cc3C2=O)cc1C do in these assays?
MDM2 E3 inh: -5.8; STAT1 activator: 140.8*; p97 inhibitor: 3.3; APP 5'UTR act: 34.1; NF-kB neuron act: 3.72*; Wee1 degr inh: 1.2
